Assay results from different studies.
Lines come from different studies, so protocols differ.
Target: Uncharacterized serine/threonine-protein kinase SBK3 (SBK3, Homo sapiens, UniProt P0C264)
Sequence (P0C264 1-359, as in one of the studies): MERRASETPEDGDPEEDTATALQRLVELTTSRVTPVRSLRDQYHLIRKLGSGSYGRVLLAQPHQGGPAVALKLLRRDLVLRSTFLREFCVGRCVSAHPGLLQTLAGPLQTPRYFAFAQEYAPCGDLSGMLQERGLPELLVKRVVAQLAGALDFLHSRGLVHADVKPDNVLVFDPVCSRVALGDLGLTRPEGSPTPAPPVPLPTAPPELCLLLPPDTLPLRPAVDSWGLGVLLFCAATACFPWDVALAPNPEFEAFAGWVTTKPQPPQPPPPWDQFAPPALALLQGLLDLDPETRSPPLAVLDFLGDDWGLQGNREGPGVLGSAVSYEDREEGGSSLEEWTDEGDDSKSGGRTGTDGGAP

Structure (SMILES) | observed | method | tested at | remaining binding [%]
CN(C)c1ncc(F)c(-c2cnn3ncccc23)n1 | binding | – | 1 µM | 74
O=C(NCCCN1CCOCC1)c1ccc(Nc2nccc(-c3cc4ccccc4s3)n2)cc1 | binding | competition with immobilised ligand | 1 µM | 91
CNC(=O)[C@@H]1CC[C@@H](n2c(-c3ccc4cnccc4c3)nc3ccc(C(=O)NCc4cccc(C(N)=O)c4)cc32)C1 | binding | competition with immobilised ligand | 1 µM | 87
O=C(Nc1ccc(Oc2ccc(F)cc2)cc1)N1CCc2ncccc2[C@H]1c1ccc(F)cc1 | cell-free assay | competition with immobilised ligand | 1 µM | 70
CN(c1nccc(-c2cnn3ncccc23)n1)C1CC1 | binding | – | 1 µM | 100
O=C(c1ccc(Nc2nccc(-c3cc4ccccc4s3)n2)cc1)N1CCC(N2CCCC2)CC1 | binding | competition with immobilised ligand | 1 µM | 88
CCN1CCN(Cc2ccc(C(=O)Nc3ccc(C)c(Oc4ccc5c(c4)CC(=O)N5)c3)cc2C(F)(F)F)CC1 | binding | competition with immobilised ligand | 1 µM | 100
CS(=O)(=O)c1cc(C2(NC(=O)c3cncc4c3cnn4-c3ccc(F)cc3)CC2)ccn1 | cell-free assay | competition with immobilised ligand | 1 µM | 100
COc1cnc(Nc2cccc(S(N)(=O)=O)c2)nc1N1CCN(c2ccccc2)CC1 | binding | competition with immobilised ligand | 1 µM | 100
Cn1nc(C(=O)NCc2ccc(C(=O)O)cc2)cc1-c1ccc2[nH]ccc2c1 | cell-free assay | competition with immobilised ligand | 0.1 µM | 79
Cc1cnn2ncc(-c3ccnc(N(C)C)n3)c2c1 | binding | – | 1 µM | 26
CO[C@@H](C)c1c(Nc2ccc([C@@H](N(C)C(=O)C3CCS(=O)(=O)CC3)C(F)(F)F)cc2)cnc2cc(Cl)nn12 | cell-free assay | competition with immobilised ligand | 1 µM | 81
CC1CCCN1c1nccc(-c2cnn3ncccc23)n1 (stereo not drawn) | binding | – | 1 µM | 100
FC(F)(F)Oc1cccc(-c2cnc3ccc(-c4ccncc4)nn23)c1 | binding | competition with immobilised ligand | 5 µM | 100
COc1ncc2cc3ccccc3nc2c1C#N | cell-free assay | competition with immobilised ligand | 5 µM | 100
O=C(NCC1CCOCC1)c1n[nH]cc1NC(=O)c1c(F)cccc1F | binding | competition with immobilised ligand | 1 µM | 68
Cc1cnc(Nc2ccc(C(=O)N3CCC(N4CCCC4)CC3)cc2)nc1-c1cc2ccccc2s1 | binding | competition with immobilised ligand | 1 µM | 46
CCCCN(CCCC)C(=O)CN1C[C@@H](c2cc(OC)c3c(c2)OCO3)[C@H](C(=O)O)[C@H]1CC(C)(C)CCC | cell-free assay | competition with immobilised ligand | 1 µM | 100
CN(CCCC(F)(F)F)c1nccc(-c2cnn3ncccc23)n1 | binding | – | 1 µM | 42
CN(C)C(=O)Cn1cc(-c2nc([C@@](C)(c3ccc(-c4cnc(N)nc4)cc3)C3CC3)no2)cn1 | cell-free assay | competition with immobilised ligand | 1 µM | 71
N[C@H]1CCN(c2nccc(-c3cnn4ncccc34)n2)C1 | binding | – | 1 µM | 100
